Source: PubChem BioAssay (several laboratories)
This excerpt belongs to a sample that is enriched for hits.
H69AR growth 86K: proliferation blockers of H69AR lung cancer cells, primary screen, cell-based, human, 86K library; H69AR lung tumor viability, ATP luminescence, 72 h; active compounds read low; viability, % at 10 µM; 85,000 tested, 6% active; AID 598, 2007;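 active means viability at or below 40%; inactive means viability above 40%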;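 further: multidrug resistant small cell line overexpressing MRP-1 efflux transporter; 100% = mean luminescence of untreated control wells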
PTEN del growth: growth suppression of PTEN-null HCT116, primary screen, cell-based, CellTiter-Glo; 140,000 tested, 1.2% active; AID 827, 2007; HCT116 PTEN-null viability, 60 h; active compounds read low; viability, % at 10 µM;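 active means viability at or below a set limit, 4 SD under the median of all tested compounds, cut at about 3.7% in these data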;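 further: PTEN knockout HCT116 line with beta catenin targeted HCT116 as companion control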
Lung fibro prol: antiproliferative effect on LL 47 fibroblasts – human, LL 47 cells, CellTiter-Glo luminescence, primary screen | viability, % at 10 µM | AID 719, 2007 | 85,000 tested, 1.1% active | LL 47 human lung fibroblast viability, ATP luminescence; active compounds read low;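 active means viability at or below 50% in the single dose screen; inactive means viability above 50%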;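 further: compound exposure lasted 72 h before the ATP readout; 100% = median luminescence of untreated cell-only wells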
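Signal: luminescent ATP detection, CellTiter-Glo; assay system: LL 47 human lung fibroblasts; input: 1,150 cells/well; incubation: overnight cell rest, 72 h compound treatment at 37 °C; measure: % viability versus median cells-only luminescence; medium: IMEM growth medium with 15% fetal bovine serum; dosing: compound addition at 0.1% DMSO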
HCT116 bCat-KO: primary screen for growth suppressors in beta-catenin knockout HCT116 cells (colon tumor, human); AID 818, 2007; HCT116 beta-catenin knockout viability, CellTiter-Glo, 60 h; active compounds read low; viability, % at 10 µM; 140,000 tested, 1.5% active;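 active means viability at or under a set limit, the compound median less 4 SD, cut at about 6% in these data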;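 further: 0% = Hyamine 1622 control at 20 µM and 100% = untreated cell control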
Calb biofilm kill: clotrimazole potentiators killing Candida biofilms, primary screen, with clotrimazole, Alamar Blue; AID 834, 2007; 85,000 tested, 0.14% active; inhibition, % at 6 µM; C. albicans biofilm + clotrimazole;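 active means inhibition above 20%; inactive means inhibition below 20%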;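 further: preformed 24 hr biofilms exposed to compound for 48 hr; 0% = biofilm without compound and 100% = blank killed by clotrimazole plus chlorhexidine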
HUVEC prolif 384: inhibitors of HUVEC proliferation, primary screen, cell-based, 384-well | CellTiter-Glo luminescence, 72 h; active compounds read low | viability, % at 10 µM (by protocol) | 86,000 tested, 1.1% active | AID 648, 2007;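 active means viability at or below 30%; inactive means viability above 30%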;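 further: 100% = median luminescence of DMSO-only cell control wells on each plate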
* hit, by the source's call; · = no result given.

SMILES	H69AR growth 86K	PTEN del growth	Lung fibro prol	HCT116 bCat-KO	Calb biofilm kill	HUVEC prolif 384
COc1cc2c(cc1NC(=O)C1CCCO1)oc1ccccc12 (stereo not given)	35*	54	83	41	4	71
Cc1ccccc1NC(=O)N(CCc1nc2ccccc2[nH]1)Cc1ccccc1	16*	81	99	94	3	68
O=c1cc(Nc2ccc3c(c2)OCCO3)[nH]c(=O)n1-c1ccc(Cl)cc1	8.8*	49	90	53	9	74
COC(=O)C(Cc1c[nH]c2ccccc12)NC(=O)c1cc(-c2ccc(OC)c(OC)c2)oc1C (stereo not given)	·	77	·	84	·	·
Cc1cc(Nc2ccccc2)nc(-c2ccccc2O)n1	·	28	·	45	·	·
O=C(/C(=C/c1ccc(Cl)cc1)c1nc2ccccc2[nH]1)c1ccccc1	·	0.8*	·	1.2*	·	·
O=C(c1ccc2c(=O)n(CC3CCCO3)c(=S)[nH]c2c1)N1CCN(c2ccccc2)CC1 (stereo not given)	70	1.5*	97	1.1*	6	108
O=C(COC(=O)CNS(=O)(=O)c1ccc(F)c(F)c1F)Nc1ccc(OC(F)F)cc1	·	101	·	90	·	·
Cc1c(Cl)cccc1-n1c(SCC(=O)NCc2cccs2)nnc1-c1ccncc1	83	94	102	98	-1	103
Cn1c(=O)c2ncn(CC(=O)Nc3ccc4oc(-c5cccc6ccccc56)nc4c3)c2n(C)c1=O	101	·	60	·	6	27*
CC(=O)N1[C@H](Cc2ccccc2)C=C[C@]1(C)C(=O)NCc1ccccn1	·	95	·	97	·	·
Cc1ccc(CSc2nc3ccccc3c(=O)n2CCCC(=O)NCc2ccco2)cc1	29*	59	83	47	6	58
COc1ccc(C2=CC(c3ccc(F)cc3)n3nnnc3N2)cc1 (stereo not given)	68	100	98	90	-2	101
COc1ccc(-c2nnc(SCC(=O)N3CCCc4ccccc43)o2)cc1OC	37*	80	98	88	-1	85
COc1ccc2[nH]c(=O)c(CN(Cc3cccs3)S(=O)(=O)c3cccc4nsnc34)cc2c1	3.0*	48	83	57	8	74
Cn1c(=O)c2ncn(CC(=O)Nc3ccc(N4CCOCC4)cc3)c2n(C)c1=O	·	93	·	91	·	·
O=c1oc2ccccc2nc1/C=C(O)/C=C\c1ccccc1	·	69	·	64	·	·
COc1ccc(-n2nnc3c(SCC(=O)N4CCCc5ccccc54)ncnc32)cc1	62	·	97	·	4	85
Cc1ccc(CC2CC(=O)N(c3nc4ccccc4n3C)C2=O)cc1 (stereo not given)	91	97	98	98	7	97
Cc1ccc(COn2c(-c3ccc(Cl)cc3Cl)nc3ncccc32)cc1	39*	61	92	67	3	83
CCCOc1ccc(/C=c2\sc3nc(-c4ccco4)nn3c2=O)cc1OCC	89	94	91	94	4	82
O=C(Nc1ccccc1)Nc1ccc(S(=O)(=O)N2CCCCC2)cc1	13*	33	93	59	1	48
COc1ccc(C(C(=O)NC2CCCCC2)N(C(=O)CCl)c2cccc(Cl)c2)cc1 (stereo not given)	·	1.6*	·	2.3*	·	·
N#Cc1nc(COc2ccccc2)oc1NCCCn1ccnc1	98	105	107	97	0	87
CCOC(=O)c1c(C)oc2c1c(C=NCc1ccccn1)c(O)c1ccccc12	27*	5	92	18	6	48
SMILES	H69AR growth 86K	PTEN del growth	Lung fibro prol	HCT116 bCat-KO	Calb biofilm kill	HUVEC prolif 384
N#Cc1ccc(-c2ccco2)nc1SCc1ccccc1	25*	66	81	79	-1	89
CCSc1nc(N)c(C#N)c(-c2ccccc2Cl)c1C#N	37*	87	99	90	0	100
CCN1CCN(c2cc3c(cc2F)c(=O)c(C(=O)O)cn3C2CC2)CC1	91	92	102	89	24*	103
CC(=O)c1ccc(N2CCN(C(=O)CCCc3nc4ccccc4s3)CC2)cc1	·	82	·	67	·	·
COc1ccc(CNC(=O)c2ccc(=O)oc2)cc1OC	69	92	101	91	4	84
Cc1ccc(Cn2nnc3c(=O)n(CC(=O)NCc4ccc5c(c4)OCO5)cnc32)cc1	39*	81	96	86	9	67
COc1cccc(NC(=O)Nc2nnc(-c3ccccc3SCc3ccccc3)s2)c1	17*	30	66	32	6	79
CCn1c(=O)cc(C(=O)OC)sc1=Nc1ccc(F)c(F)c1	0.7*	2.0*	16*	2.2*	8	56
CCCCC(=O)NS(=O)(=O)c1ccc(N=NN2CCOCC2)cc1	·	103	·	91	·	·
O=C1CC(c2ccncc2)c2cc3c(cc2N1)OCCO3 (stereo not given)	93	91	103	95	-3	84
FC(F)(F)c1nnc2c(Sc3ccccn3)nc3ccccc3n12	·	2.7*	·	2.1*	·	·
CCOc1c(OC)ccc2c3c(c(=O)oc12)CCCC3	91	1.1*	97	0.5*	0	109
CCc1nc(SCC(=O)Nc2c(C)nn(C)c2C)c2cnn(-c3ccccc3)c2n1	47	89	97	86	5	103
COc1ccc(Cc2nnc(N/N=C/c3ccc(O)cc3)[nH]c2=O)cc1OC	·	7	·	5.5*	·	·
Cc1ccc(NC(=O)c2ccc3c(c2)OCCO3)cc1	83	69	88	63	5	77
COc1cc(/C=N/NC(=O)C2c3ccccc3Oc3ccccc32)ccc1O	·	102	·	86	·	·
CCC(=O)N(CC(=O)Nc1sc(C)c(C)c1C(N)=O)C1CCCCC1	·	96	·	88	·	·
COc1cccc(-c2nnc(NC(=O)C3CCCCC3)o2)c1	79	79	90	77	-3	100
CN(c1ccccc1)C(c1ccc(F)cc1)c1nnnn1C1CCCC1 (stereo not given)	78	61	98	67	1	107
Cc1cc(NS(=O)(=O)c2ccccc2)c([N+](=O)[O-])cc1C	·	90	·	88	·	·
Cc1ccc(C)c(NC(=S)c2ccccn2)c1	2.7*	3.8*	80	2.7*	9	87
COc1cc(-c2nc(-c3ccc(Br)o3)no2)cc(OC)c1OC	80	79	93	82	4	99
CCOC(=O)c1c(C)[nH]c(C(=O)COC(=O)c2ccccc2NC(=O)c2ccco2)c1C	18*	74	100	73	-1	65
CN1CCN(c2nc3ccccc3nc2C(C#N)C(=O)OC2CCCCC2)CC1 (stereo not given)	19*	50	71	52	5	3.7*
Cc1ccc(S(=O)(=O)Nc2cc(C(=O)NCCN(C)C)ccc2N2CCCCC2)cc1	75	70	68	69	9	67
COC(=O)c1ccc(NC(=O)Cn2nc(-c3ccncc3)nc2SCC(=O)Nc2nccs2)cc1	·	101	·	102	·	·
Cc1ccc(Nc2nc(N)c([N+](=O)[O-])c(NCc3ccco3)n2)cc1C	·	38	·	38	·	·
CCCNC(=O)[C@H](Cc1c[nH]c2ccccc12)NC(=O)c1ccccc1Cl	·	92	·	82	·	·
